Measurements taken from ChEMBL document CHEMBL4811241, “Revisiting Pyrazolo[3,4-d]pyrimidine Nucleosides as Anti-Trypanosoma cruzi and Antileishmanial Agents” (J Med Chem, 2021).

Experiments:
UGT [1] = target: T1, UGT (Homo sapiens, UniProt O60656+O75310+O75795+P06133+P0DTE4+P0DTE5+P16662+P19224+P22309+P22310+P35503+P35504+P36537+P54855+Q6UWM9+Q9BY64+Q9HAW7+Q9HAW8+Q9HAW9); test: Metabolic stability of the compound in human liver microsomes S9 fraction assessed as UGT-mediated metabolism by measuring parent compound remaining at 5 uM measured after 60 mins in presence of UDPGA by UPLC-MS analysis; format: ADME, subcellular; details: read-out: Stabilty
Outline: (§1)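 Compound at 5 μM with 0.5 mg/mL male mouse or pooled human liver microsomes; reaction started with 2 mM UDPGA. Sampled at 0, 15, 30 and 60 min and quenched in cold acetonitrile with internal standard. Parent remaining measured by UPLC-MS/MS (MRM) as % of the 0 min value.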

Trypanosoma cruzi [2] = test: Antitrypanosomal activity against nifurtimox-sensitive Trypanosoma cruzi Tulahuen CL2 infected in Swiss mouse peritoneal macrophages assessed as inhibition of parasite growth measured after 7 days in presence of ABC transporter inhibitor, verapamil by spectrophotometric analysis; format: functional, organism-based; details: Tulahuen CL2, Peritoneal macrophage, 168 h
Outline: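 Macrophage-hosted 7-day assay read with CPRG at 540 nm, with compound given together with an ABC transporter inhibitor: cyclosporine A 2 μM, probenecid 700 μM or verapamil 8 μM. IC50 from % reduction versus infected controls.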

CYP450 [3] = test: Metabolic stability of the compound in mouse liver microsomes S9 fraction assessed as CYP450-mediated metabolism by measuring parent compound remaining at 5 uM measured after 15 mins in presence of NADPH by UPLC-MS analysis; format: ADME, subcellular; details: read-out: Stabilty
Outline: (§2)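 Compound at 5 μM with 0.5 mg/mL male mouse or pooled human liver microsomes in potassium phosphate buffer; reaction started with 1 mM NADPH. Samples taken at 0, 15, 30 and 60 min and quenched in cold acetonitrile with internal standard. Parent remaining quantified by UPLC-MS/MS in MRM mode and given as % of the 0 min value.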

[4] = Cytotoxicity against Swiss Webster mouse 2D cardiomyocytes assessed as reduction in cell viability measured after 48 hrs by PrestoBlue assay; set-up: species or system Cardiac Muscle Cell; details: read-out: LC50
Outline: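 Mouse embryo heart cells as monolayer (2D) or 3D aggregates (25 × 10³ cells/well on 1% agarose). Uninfected cultures exposed 48 h to rising concentrations. Morphology checked by light microscopy; viability read by PrestoBlue; CC₅₀ determined.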

Leishmania infantum = test: Antileishmanial activity against amastigote form of Leishmania infantum MHOM/MA(BE)/67 infected in Swiss mouse peritoneal macrophages assessed as reduction in parasite growth treated at 2 hrs post-infection and measured after 5 days by Giemsa staining based microscopic analysis; format: functional, organism-based; details: MHOM/MA(BE)/67, Peritoneal macrophage
Outline: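 Swiss mouse peritoneal macrophages, harvested after 2-day potato-starch stimulation, infected 48 h after plating; compounds added 2 h post-infection.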

Trypanosoma cruzi [5] = test: Antitrypanosomal activity against Trypanosoma cruzi Y bloodstream trypomastigotes assessed as inhibition of parasite growth incubated for 24 hrs by light microscopy; format: functional, organism-based
UGT [6] = target: T1, UGT; test: Metabolic stability of the compound in human liver microsomes S9 fraction assessed as UGT-mediated metabolism by measuring parent compound remaining at 5 uM measured after 15 mins in presence of UDPGA by UPLC-MS analysis; format: ADME, subcellular; details: read-out: Stabilty; outline: as §1
UGT [7] = test: Metabolic stability of the compound in mouse liver microsomes S9 fraction assessed as UGT-mediated metabolism by measuring parent compound remaining at 5 uM measured after 15 mins in presence of UDPGA by UPLC-MS analysis; format: ADME, subcellular; details: read-out: Stabilty; outline: as §1
[8] = Toxicity in Swiss webster mouse infected with Trypanosoma cruzi Y trypomastigotes assessed as animal survival at 0.25 mg/kg, po bid for 5 days treatment started at 6 days post-infection and measured at 34 days post-infection; format: organism-based; details: in vivo, 696 h, time 29 day
Outline: (§3)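 Male Swiss Webster mice (18−20 g, 4−5 weeks) were infected i.p. with 10⁴ Y-strain bloodstream trypomastigotes from a donor mouse. Only mice with detectable parasitemia were treated, in groups of six. Oral gavage was given on days 6–10 post-infection, b.i.d. or q.d. as listed, in 10% Tween 80 vehicle, freshly prepared. Infected vehicle controls were included. Mortality was checked daily to 34 dpi as cumulative percentage.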

[9] = Toxicity in Swiss webster mouse infected with Trypanosoma cruzi Y trypomastigotes assessed as animal survival at 2.5 to 25 mg/kg, po bid for 5 days treatment started at 6 days post-infection and measured at 34 days post-infection; format: organism-based; details: in vivo, dose 2.5-25 mg/kg, time 29 day; outline: as §3
Trypanosoma cruzi [10] = test: Antitrypanosomal activity against nifurtimox-sensitive Trypanosoma cruzi Tulahuen CL2 infected in human MRC-5 SV2 cells assessed as inhibition of parasite growth measured after 7 days by spectrophotometric analysis; format: functional, organism-based; details: Tulahuen CL2, MRC-5 SV2, 168 h
CYP450 [11] = target: T2, CYP450 (Homo sapiens, UniProt P04798+P05177+P05181+P08684+P10632+P10635+P11509+P11712+P13584+P20813+P20815+P20853+P24462+P24903+P33260+P33261+P51589+P78329+P98187+Q02928+Q08477+Q16678+Q16696+Q5TCH4+Q6VVX0+Q7Z449+Q8TAV3+Q96SQ9+Q9HB55); test: Metabolic stability of the compound in human liver microsomes S9 fraction assessed as CYP450-mediated metabolism by measuring parent compound remaining at 5 uM measured after 15 mins in presence of NADPH by UPLC-MS analysis; format: ADME, subcellular; details: read-out: Stabilty; outline: as §2
CYP450 [12] = target: T2, CYP450; test: Metabolic stability of the compound in human liver microsomes S9 fraction assessed as CYP450-mediated metabolism by measuring parent compound remaining at 5 uM measured after 30 mins in presence of NADPH by UPLC-MS analysis; format: ADME, subcellular; details: read-out: Stabilty; outline: as §2

SMILES: Nc1ncnc2c1c(-c1ccc(Cl)cc1)nn2[C@@H]1O[C@H](CO)[C@@H](O)[C@H]1O
- remaining at 1 h, 5 µM (UGT [1]): 104%
- IC50 (Trypanosoma cruzi [2]): > 64 µM
- remaining at 0.25 h, 5 µM (CYP450 [3]): 103%
- CC50 at 48 h [4]: 500 µM
- IC50 (Leishmania infantum): > 64 µM
- IC50 (Trypanosoma cruzi [5]): > 81 µM
- remaining at 0.25 h, 5 µM (UGT [6]): 100%
- remaining at 0.25 h, 5 µM (UGT [7]): 103%
- Activity [8]: Toxic
- survival at 696 h [9]: 83%
- IC50 (Trypanosoma cruzi [10]): 0.32 µM
- remaining at 0.25 h, 5 µM (CYP450 [11]): 102%
- remaining at 0.5 h, 5 µM (CYP450 [12]): 101%
